Reference: ChEMBL document CHEMBL1154414, “In vitro and in vivo activities of T-705 against arenavirus and bunyavirus infections” (Antimicrob Agents Chemother, 2007)

How the values were obtained:
[1] = tested on: Pichinde virus; experiment: Antiviral activity against Pichinde virus An 4763 infected Syrian golden hamster assessed as animals with detectable virus level in serum at 50 mg/kg, po twice daily for 7 days administered 72 hrs post viral-challenge measured on day 7 of viral infection; format: functional
Procedure, shortened: (§1)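 Hamsters (groups of 15, placebo 25-30) were dosed orally by gavage twice daily (drug suspended in 0.4% CMC) after bilateral intraperitoneal challenge with 65 PFU. Five per group were killed on day 7. Liver homogenate or serum was serially diluted onto triplicate B-SC-1 wells, CPE was read at 6-8 days, and the 50% endpoint was taken. Range was 2.8-9.5 log10 CCID50/0.1 g or 0.1 ml, with undetectable assigned <2.8.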

[2] = tested on: Pichinde virus; experiment: Antiviral activity against Pichinde virus An 4763 infected Syrian golden hamster assessed as mean day of death at 20 mg/kg, po twice daily for 7 days administered 24 hrs post viral-challenge; format: functional
Procedure, shortened: (§2)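 Groups of 15 hamsters (placebo 25-30) were challenged intraperitoneally (bilateral, 65 PFU) and dosed twice daily by oral gavage in 0.4% CMC for 5 to 7 days.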

[3] = tested on: Punta Toro virus; experiment: Antiviral activity against 5000 PFU Punta Toro virus Adames infected C57BL/6 mouse assessed as mean viral titer per 0.1 mL of serum at 10 mg/kg, po twice daily administered 24 hrs post viral challenge measured on day 3 of viral infection; format: functional
Procedure, shortened: (§3)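 Mice were infected subcutaneously with PTV and dosed by oral gavage twice daily; 5 per group (10 placebo) were killed on day 3 or 4. Liver homogenate or serum was serially diluted onto triplicate LLC-MK2 monolayers, and CPE was read 6–8 days later. 50% endpoints gave log10 CCID50 per 0.1 g liver or 0.1 ml serum. Detection range was 2.8–9.5; undetectable samples were assigned <2.8.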

[4] = tested on: La Crosse virus; experiment: Antiviral activity against La Crosse virus assessed as inhibition of virus-induced visual cytopathic effect after 3 to 5 days; format: functional, organism-based
Procedure, shortened: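 Virus diluted in 2% FBS medium was added with half-log drug dilutions at infection. Plates were incubated at 37°C, 5% CO2, until maximal CPE in infected controls, then scored visually 3–5 days post-infection. EC50 was derived by regression analysis.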

[5] = tested on: Punta Toro virus; experiment: Antiviral activity against 500 PFU Punta Toro virus Adames infected C57BL/6 mouse assessed as animals with detectable virus level in liver at 10 mg/kg, po twice daily administered 24 hrs post viral challenge measured on day 3 of viral infection; format: functional
Procedure, shortened: (§4)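 T-705 was suspended in 0.4% carboxymethylcellulose and given by oral gavage twice daily. Mice were infected subcutaneously with PTV. Five mice per group (10 placebo) were sacrificed on day 3 or 4. Liver homogenate or serum was serially diluted onto triplicate LLC-MK2 monolayers, and CPE was read at 6–8 days. The detection limit was 2.8 log10 CCID50 per 0.1 g liver or 0.1 ml serum.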

[6] = tested on: Pichinde virus; experiment: Antiviral activity against Pichinde virus An 4763 infected Syrian golden hamster assessed as mean serum ALT levels at 50 mg/kg, po twice daily for 7 days administered 72 hrs post viral-challenge measured on day 7 of viral infection measured on day 7 of viral infection; format: functional
Procedure, shortened: (§5)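 Hamsters were challenged intraperitoneally (bilateral, 65 PFU) and given twice-daily oral gavage doses (0.4% CMC vehicle). Five per group were sacrificed on day 7 and serum was collected. Serum ALT activity was measured by kinetic assay. Three sham-infected animals set the baselines.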

[7] = tested on: Pichinde virus; experiment: Antiviral activity against Pichinde virus An 4763 infected Syrian golden hamster assessed as mean serum ALT levels at 40 mg/kg, po twice daily for 7 days administered 4 hrs before viral-challenge measured on day 7 of viral infection; format: functional; procedure, shortened: as §5
[8] = tested on: Punta Toro virus; experiment: Antiviral activity against 5000 PFU Punta Toro virus Adames infected C57BL/6 mouse assessed as mean serum ALT levels at 10 mg/kg, po twice daily administered 24 hrs post viral challenge measured on day 3 of viral infection; format: functional
Procedure, shortened: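 C57BL/6 mice received subcutaneous PTV, then oral gavage twice daily for 5–7 days. T-705 was given in 0.4% CMC and ribavirin in saline. Five mice per group (10 placebo) were killed on day 3 or 4, and serum was collected. ALT activity was measured by kinetic assay. Three sham-infected mice set baselines.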

[9] = tested on: Punta Toro virus; experiment: Antiviral activity against 5000 PFU Punta Toro virus Adames infected C57BL/6 mouse assessed as mean day of death at 10 mg/kg, po twice daily for 5 days administered 24 hrs post viral challenge; format: functional
Procedure, shortened: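 PTV was inoculated subcutaneously into mice in groups of 15 (25–30 placebo). Dosing was by oral gavage twice daily for 5–7 days, with T-705 suspended in 0.4% CMC and ribavirin in saline. Remaining animals were observed 21–28 days for survival and day of death. Test doses had first been checked for tolerance in uninfected animals.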

[10] = tested on: Pichinde virus; experiment: Antiviral activity against Pichinde virus An 4763 infected Syrian golden hamster assessed as mean day of death at 20 mg/kg, po twice daily for 7 days administered 72 hrs post viral-challenge measured on day 7 of viral infection; format: functional; procedure, shortened: as §2
[11] = tested on: Punta Toro virus; experiment: Antiviral activity against 50 PFU Punta Toro virus Adames infected C57BL/6 mouse assessed as animals with detectable virus level in serum at 10 mg/kg, po twice daily administered 24 hrs post viral challenge measured on day 3 of viral infection; format: functional; procedure, shortened: as §4
[12] = tested on: Punta Toro virus; experiment: Antiviral activity against 5000 PFU Punta Toro virus Adames infected C57BL/6 mouse assessed as animals with detectable virus level in liver at 10 mg/kg, po twice daily administered 24 hrs post viral challenge measured on day 3 of viral infection; format: functional; procedure, shortened: as §3
[13] = tested on: Pichinde virus; experiment: Antiviral activity against Pichinde virus An 4763 infected Syrian golden hamster assessed as animals with detectable virus level in liver at 50 mg/kg, po twice daily for 7 days administered 24 hrs post viral-challenge measured on day 7 of viral infection; format: functional; procedure, shortened: as §1
[14] = tested on: Pichinde virus; experiment: Antiviral activity against Pichinde virus An 4763 infected Syrian golden hamster assessed as animals with detectable virus level in liver at 20 mg/kg, po twice daily for 7 days administered 24 hrs post viral-challenge measured on day 7 of viral infection; format: functional; procedure, shortened: as §1
[15] = tested on: Pichinde virus; experiment: Antiviral activity against Pichinde virus An 4763 infected Syrian golden hamster assessed as mean viral titer per 0.1 mL of serum at 50 mg/kg, po twice daily for 7 days administered 72 hrs post viral-challenge measured on day 7 of viral infection; format: functional; procedure, shortened: as §1
[16] = tested on: Punta Toro virus; experiment: Antiviral activity against 50 PFU Punta Toro virus Adames infected C57BL/6 mouse assessed as animals with detectable virus level in liver at 30 mg/kg, po twice daily administered 24 hrs post viral challenge measured on day 3 of viral infection; format: functional; procedure, shortened: as §4
[17] = tested on: Junin virus; experiment: Antiviral activity against Junin virus Candid-1 in Vero cells assessed as inhibition of virus-induced visual cytopathic effect after 7 to 8 days; format: functional, organism-based; conditions: Mammarenavirus juninense, Candid-1, Vero
[18] = tested on: Pichinde virus; experiment: Antiviral activity against Pichinde virus An 4763 in Vero cells assessed as inhibition of virus-induced visual cytopathic effect after 7 to 8 days; format: functional, organism-based
Procedure, shortened: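 Subconfluent (50-70%) Vero cells were infected with virus in 2% FBS medium at the CCID50 giving maximal CPE. Half-log drug dilutions were added at infection. EC50 was obtained by regression analysis.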

[19] = tested on: Pichinde virus; experiment: Antiviral activity against Pichinde virus An 4763 infected Syrian golden hamster assessed as mean viral titer per 0.1 mL of serum at 40 mg/kg, po twice daily for 7 days administered 4 hrs before viral-challenge measured on day 7 of viral infection; format: functional
[20] = tested on: Punta Toro virus; experiment: Antiviral activity against 500 PFU Punta Toro virus Adames infected C57BL/6 mouse assessed as mean day of death at 10 mg/kg, po twice daily for 5 days administered 24 hrs post viral challenge; format: functional
Procedure, shortened: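 Groups of 15 mice (25–30 placebo) were inoculated subcutaneously with PTV. Drug in 0.4% carboxymethylcellulose was given by oral gavage twice daily.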

NC(=O)c1nc(F)cnc1O [FAVIPIRAVIR]
Activity [1]: 100%
Activity [2]: 9.5 days
log10CCID50 [3]: <5.2
EC50 [4]: 32 µM
Activity [5]: 0%
Activity [6]: 411 IU/L
Activity [7]: 30 IU/L
Activity [8]: 2274 IU/L
Activity [9]: 4.4 days
Activity [10]: 8.1 days
Activity [11]: 100%
Activity [12]: 20%
Activity [13]: 100%
Activity [14]: 100%
log10CCID50 [15]: 6.6
Activity [16]: 40%
EC50 [17]: 5 µM
EC50 [18]: 6 µM
log10CCID50 [19]: <3
Activity [20]: 4.7 days

NC(=O)c1ncn([C@@H]2O[C@H](CO)[C@@H](O)[C@H]2O)n1 [RIBAVIRIN]
Activity [1]: 100%
Activity [2]: 18 days
log10CCID50 [3]: 5.9
EC50 [4]: 70 µM
Activity [5]: 20%
Activity [6]: 15 IU/L
Activity [7]: 30 IU/L
Activity [8]: 1515 IU/L
Activity [9]: 4 days
Activity [10]: 18.3 days
Activity [11]: 60%
Activity [12]: 0%
Activity [13]: 100%
Activity [14]: 100%
log10CCID50 [15]: 6
Activity [16]: 20%
EC50 [17]: 11 µM
EC50 [18]: 13 µM
log10CCID50 [19]: <3
Activity [20]: 5 days
